Active and inactive are the calls of the source. No cut-off for these calls is given here. Peptide text beside a SMILES is read from it.
Assays:
Splicing factor 45 = target: T1, Splicing factor 45 (Homo sapiens, UniProt Q96I25); assay: Binding affinity to His-Z-tagged SPF45 (unknown origin) UHM domain expressed in Escherichia coli BL21 (DE3) cells by ITC analysis
T1 sequence (Q96I25 whole entry): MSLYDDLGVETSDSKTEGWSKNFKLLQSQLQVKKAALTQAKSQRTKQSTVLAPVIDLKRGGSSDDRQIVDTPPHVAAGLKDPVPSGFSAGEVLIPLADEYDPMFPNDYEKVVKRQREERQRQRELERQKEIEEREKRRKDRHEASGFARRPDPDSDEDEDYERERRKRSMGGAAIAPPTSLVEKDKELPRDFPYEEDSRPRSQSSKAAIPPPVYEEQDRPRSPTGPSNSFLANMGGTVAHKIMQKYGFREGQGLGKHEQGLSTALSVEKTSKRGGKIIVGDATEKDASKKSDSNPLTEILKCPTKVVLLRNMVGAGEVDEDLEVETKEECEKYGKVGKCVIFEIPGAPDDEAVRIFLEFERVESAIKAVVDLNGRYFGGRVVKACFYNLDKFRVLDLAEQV
Summary of the method: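 SPF45 UHM domain expressed in BL21 (DE3) as His-Ztag fusion (0.5 mM IPTG, overnight at 20 °C), then Ni-NTA, TEV cleavage of tag, ion exchange and size exclusion. ITC: 5–20 μM protein in cell titrated with 10-fold concentrated peptide, 1.5 μL injections. One-site binding fit; errors are SD of fitting errors by error propagation.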

[1] = target: T2, Splicing factor 45 (Homo sapiens) (UniProt Q96I25); assay: Inhibition of SPF45-mediated splicing in human HeLa nuclear extracts assessed as reduction in complex A formation during spliceosome-assembly at 25 to 500 uM incubated for 20 mins before addition of IgM pre-mRNA as the splicing substrate by agarose gel electrophoresis; assay type: tissue-based; details: dose 25-500 µM
T2 sequence (whole entry): T1 sequence (Q96I25 whole entry)
Summary of the method: (§1)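 Peptide added to 25–500 μM final and held 20 min on ice before pre-mRNA. Spliced product normalized to the no-peptide control; SD from two independent experiments. Complex formation read by agarose gel electrophoresis.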

[2] = target: T2, Splicing factor 45 (Homo sapiens); assay: Inhibition of SPF45-mediated splicing in human HeLa nuclear extracts assessed as splicing products formation at 25 to 500 uM incubated for 20 mins before addition of IgM pre-mRNA as the splicing substrate by agarose gel electrophoresis; set-up: scale not given: the % may be the effect or the level left; details: dose 25-500 µM; summary of the method: as §1
[3] = target: T2, Splicing factor 45 (Homo sapiens); assay: Inhibition of SPF45-mediated splicing in human HeLa nuclear extracts assessed as reduction in splicing products formation at 500 uM incubated for 20 mins before addition of IgM pre-mRNA as the splicing substrate by agarose gel electrophoresis; summary of the method: as §1
Homo sapiens = species on record: Homo sapiens; assay: Selectivity index, ratio of Kd for U2AF65 UHM domain to Kd for His-Z-tagged SPF45 (unknown origin) UHM domain

| Kd (Splicing factor 45) | SMILES | also measured |
| --- | --- | --- |
| 960 nM | N=C(N)NCCC[C@@H]1NC(=O)[C@H](CO)NC(=O)[C@H](N)CCCCNC(=O)CC[C@H](C(=O)N[C@@H](Cc2cnc[nH]2)C(=O)O)NC(=O)[C@H](CC(=O)O)NC(=O)[C@H](Cc2c[nH]c3ccccc23)NC1=O | – |
| 1260 nM | CN1CCCC[C@@H](N)C(=O)N[C@@H](CO)C(=O)N[C@@H](CCCNC(=N)N)C(=O)N[C@@H](Cc2c[nH]c3ccccc23)C(=O)N[C@@H](CC(=O)O)C(=O)N[C@@H](C(=O)N[C@@H](CCCCN)C(=O)O)CCC1=O | – |
| 180 nM | N=C(N)NCCC[C@@H]1NC(=O)[C@H](CO)NC(=O)[C@H](N)CCCCNC(=O)CC[C@H](C(=O)N[C@@H](CCCCN)C(=O)O)NC(=O)[C@H](CC(=O)O)NC(=O)[C@H](Cc2c[nH]c3ccccc23)NC1=O | inhibition [1]: Active; Activity [2]: 29%; inhibition [3]: Active; Ratio (Homo sapiens): 270 |
| 750 nM | N=C(N)NCCC[C@@H]1NC(=O)[C@H](CO)NC(=O)[C@H](N)CCCCNC(=O)CC[C@H](C(=O)NC(CCCCN=C(N)N)C(=O)O)NC(=O)[C@H](CC(=O)O)NC(=O)[C@H](Cc2c[nH]c3ccccc23)NC1=O (some centres undefined) | – |
| 510 nM | N=C(N)NCCC[C@H](NC(=O)[C@H]1CCC(=O)NCCCC[C@@H](N)C(=O)N[C@@H](CO)C(=O)N[C@@H](CCCNC(=N)N)C(=O)N[C@@H](Cc2c[nH]c3ccccc23)C(=O)N[C@@H](CC(=O)O)C(=O)N1)C(=O)O | – |
| 800 nM | N=C(N)NCCC[C@@H]1NC(=O)[C@H](CO)NC(=O)[C@H](N)CCCCNC(=O)CC[C@H](C(=O)N[C@@H](Cc2c[nH]c3ccccc23)C(=O)O)NC(=O)[C@H](CC(=O)O)NC(=O)[C@H](Cc2c[nH]c3ccccc23)NC1=O | – |
| 1400 nM | N=C(N)NCCC[C@@H]1NC(=O)[C@H](CO)NC(=O)[C@H](N)CCCCNC(=O)CC[C@H](C(=O)O)NC(=O)[C@H](CC(=O)O)NC(=O)[C@H](Cc2c[nH]c3ccccc23)NC1=O | – |
| 1850 nM | N=C(N)NCCC[C@@H]1NC(=O)[C@H](CO)NC(=O)[C@H](N)CCCCNC(=O)CC[C@H](C(=O)N[C@@H](Cc2ccc(O)cc2)C(=O)O)NC(=O)[C@H](CC(=O)O)NC(=O)[C@H](Cc2c[nH]c3ccccc23)NC1=O | – |
| 15700 nM | N=C(N)NCCC[C@H](NC(=O)[C@H](CO)NC(=O)[C@@H](N)CCCCN)C(=O)N[C@@H](Cc1c[nH]c2ccccc12)C(=O)N[C@@H](CC(=O)O)C(=O)N[C@@H](CCC(=O)O)C(=O)O (H-KSRWDE-OH) | Ratio (Homo sapiens): 9 |
